From ChEMBL document CHEMBL4270599, “Synthesis of a 3'-C-ethynyl-β-d-ribofuranose purine nucleoside library: Discovery of C7-deazapurine analogs as potent antiproliferative nucleosides” (Eur J Med Chem, 2018)

Columns and labels:
OVCAR-3 = assay: Growth inhibition of human OVCAR3 cells assessed as cell growth at 10^-7 M incubated for 48 hrs by sulforhodamine B assay relative to control; type: functional; settings: OVCAR-3, 48 h, read-out: Activity
NCI-H23 = assay: Cytotoxicity against human NCI-H23 cells after 48 hrs by SRB assay; type: functional; settings: NCI-H23, 48 h; for GI50: read-out: GI50; for TGI: read-out: TGI
ACHN [1] = assay: Growth inhibition of human ACHN cells assessed as cell growth at 10^-4 M incubated for 48 hrs by sulforhodamine B assay relative to control; type: functional; settings: read-out: Activity
ACHN [2] = assay: Growth inhibition of human ACHN cells assessed as cell growth at 10^-7 M incubated for 48 hrs by sulforhodamine B assay relative to control; type: functional; settings: read-out: Activity
HL-60(TB) = assay: Growth inhibition of human HL-60(TB) cells assessed as cell growth at 10^-6 M incubated for 48 hrs by sulforhodamine B assay relative to control; type: functional; settings: HL-60, 48 h, read-out: Activity
HCT-15 = assay: Growth inhibition of human HCT15 cells assessed as cell growth at 10^-7 M incubated for 48 hrs by sulforhodamine B assay relative to control; type: functional; settings: HCT-15, 48 h, read-out: Activity
BT-549 = assay: Growth inhibition of human BT549 cells assessed as cell growth at 10^-8 M incubated for 48 hrs by sulforhodamine B assay relative to control; type: functional; settings: BT-549, 48 h, read-out: Activity
MDA-MB-231 = assay: Growth inhibition of human MDA-MB-231 cells assessed as cell growth at 10^-4 M incubated for 48 hrs by sulforhodamine B assay relative to control; type: functional; settings: MDA-MB-231, 48 h, read-out: Activity
L1210 = assay: Antiproliferative activity against mouse L1210 cells after 48 hrs by Coulter counter method; type: functional, cell-based; settings: L1210, 48 h
Outline: (§1)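 Cell count assay in 96-well microtiter plates; (5–7.5) × 10⁴ tumor cells per well plus test compound. Cells proliferated at 37 °C in humidified CO₂-controlled atmosphere, 48 h for murine leukemia L1210, 72 h for human lymphocytic CEM and cervix carcinoma HeLa. Counted by Coulter counter; IC₅₀ is the concentration that inhibits proliferation by 50%.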

HOP-62 = assay: Cytotoxicity against human HOP62 cells after 48 hrs by SRB assay; type: functional; settings: HOP-62, 48 h; for GI50: read-out: GI50; for TGI: read-out: TGI
MCF7 = assay: Cytotoxicity against human MCF7 cells after 48 hrs by SRB assay; type: functional; settings: MCF7, 48 h; for GI50: read-out: GI50
SF-268 = assay: Cytotoxicity against human SF268 cells after 48 hrs by SRB assay; type: functional; settings: SF-268, 48 h; for GI50: read-out: GI50; for TGI: read-out: TGI
OVCAR-4 [3] = assay: Growth inhibition of human OVCAR4 cells assessed as cell growth at 10^-6 M incubated for 48 hrs by sulforhodamine B assay relative to control; type: functional; settings: OVCAR-4, 48 h, read-out: Activity
SNB-19 [4] = assay: Growth inhibition of human SNB19 cells assessed as cell growth at 10^-7 M incubated for 48 hrs by sulforhodamine B assay relative to control; type: functional; settings: SNB-19, 48 h, read-out: Activity
SK-MEL-2 [5] = assay: Cytotoxicity against human SK-MEL-2 cells after 48 hrs by SRB assay; type: functional; settings: SK-MEL-2, 48 h; for GI50: read-out: GI50; for CC50: read-out: LC50 (the source's name); for TGI: read-out: TGI
UACC-62 = assay: Growth inhibition of human UACC62 cells assessed as cell growth at 10^-6 M incubated for 48 hrs by sulforhodamine B assay relative to control; type: functional; settings: UACC-62, 48 h, read-out: Activity
NCI-H226 = assay: Growth inhibition of human NCI-H226 cells assessed as cell growth at 10^-6 M incubated for 48 hrs by sulforhodamine B assay relative to control; type: functional; settings: NCI-H226, 48 h, read-out: Activity
SNB-19 [6] = assay: Growth inhibition of human SNB19 cells assessed as cell growth at 10^-5 M incubated for 48 hrs by sulforhodamine B assay relative to control; type: functional; settings: SNB-19, 48 h, read-out: Activity
SF-539 = assay: Growth inhibition of human SF539 cells assessed as cell growth at 10^-6 M incubated for 48 hrs by sulforhodamine B assay relative to control; type: functional; settings: SF-539, 48 h, read-out: Activity
HOP-92 = assay: Growth inhibition of human HOP92 cells assessed as cell growth at 10^-7 M incubated for 48 hrs by sulforhodamine B assay relative to control; type: functional; settings: HOP-92, 48 h, read-out: Activity
SK-OV-3 = assay: Growth inhibition of human SKOV3 cells assessed as cell growth at 10^-7 M incubated for 48 hrs by sulforhodamine B assay relative to control; type: functional; settings: SK-OV-3, 48 h, read-out: Activity
Hs-578T = assay: Cytotoxicity against human Hs 578T cells after 48 hrs by SRB assay; type: functional; settings: for GI50: read-out: GI50; for TGI: read-out: TGI
HeLa = assay: Antiproliferative activity against human HeLa cells after 72 hrs by Coulter counter method; type: functional, cell-based; outline: as §1
SF-295 = assay: Growth inhibition of human SF295 cells assessed as cell growth at 10^-6 M incubated for 48 hrs by sulforhodamine B assay relative to control; type: functional; settings: SF-295, 48 h, read-out: Activity
OVCAR-5 = assay: Growth inhibition of human OVCAR5 cells assessed as cell growth at 10^-4 M incubated for 48 hrs by sulforhodamine B assay relative to control; type: functional; settings: OVCAR-5, 48 h, read-out: Activity
OVCAR-4 [7] = assay: Growth inhibition of human OVCAR4 cells assessed as cell growth at 10^-4 M incubated for 48 hrs by sulforhodamine B assay relative to control; type: functional; settings: OVCAR-4, 48 h, read-out: Activity
SK-MEL-2 [8] = assay: Growth inhibition of human SK-MEL-2 cells assessed as cell growth at 10^-7 M incubated for 48 hrs by sulforhodamine B assay relative to control; type: functional; settings: SK-MEL-2, 48 h, read-out: Activity
RXF 393 = assay: Growth inhibition of human RXF393 cells assessed as cell growth at 10^-7 M incubated for 48 hrs by sulforhodamine B assay relative to control; type: functional; settings: RXF 393, 48 h, read-out: Activity
SR [9] = assay: Growth inhibition of human SR cells assessed as cell growth at 10^-4 M incubated for 48 hrs by sulforhodamine B assay relative to control; type: functional; settings: read-out: Activity
SR [10] = assay: Growth inhibition of human SR cells assessed as cell growth at 10^-5 M incubated for 48 hrs by sulforhodamine B assay relative to control; type: functional; settings: read-out: Activity
Malme-3M = assay: Growth inhibition of human MALME-3M cells assessed as cell growth at 10^-5 M incubated for 48 hrs by sulforhodamine B assay relative to control; type: functional; settings: read-out: Activity
[11] = read-out: LC50 (the source's name)
[12] = read-out: pLC50 (the source's name) (converted)

## C#C[C@@]1(O)[C@@H](CO)O[C@@H](n2cc(I)c3c(N)ncnc32)[C@@H]1O
OVCAR-3
  growth at 0.1 µM: 76 to 79%
NCI-H23
  GI50: 271 to 395 nM
  TGI: 4.31 to 9.72 µM
NCI-H23; [11]
  CC50: > 100 µM
ACHN [1]
  growth at 100 µM: 1%
ACHN [2]
  growth at 0.1 µM: 72%
HL-60(TB)
  growth at 1 µM: -38%
HCT-15
  growth at 0.1 µM: 51 to 60%
BT-549
  growth at 0.01 µM: 86 to 96%
MDA-MB-231
  growth at 100 µM: 11 to 12%
L1210
  IC50: 56 nM
HOP-62
  GI50: 367 to 1520 nM
  TGI: 6.28 to 12 µM
HOP-62; [11]
  CC50: > 100 µM
MCF7; read-out: TGI
  TGI: > 100000 nM
MCF7; [12]
  CC50: > 100 µM
MCF7; read-out: pTGI (converted)
  TGI: > 100000 nM
SF-268
  GI50: 941 to 1280 nM
  TGI: 32.2 to 77.3 µM
SF-268; [11]
  CC50: > 100 µM
OVCAR-4 [3]
  growth at 1 µM: 38 to 53%
SNB-19 [4]
  growth at 0.1 µM: 34 to 59%
SK-MEL-2 [5]
  GI50: 177 to 321 nM
  CC50: 7.77 to 100 µM
  TGI: 1590 to 1950 nM
UACC-62
  growth at 1 µM: 40 to 43%
NCI-H226
  growth at 1 µM: 57 to 70%
SNB-19 [6]
  growth at 10 µM: 2 to 3%
SF-539
  growth at 1 µM: 23 to 35%
HOP-92
  growth at 0.1 µM: 38 to 70%
SK-OV-3
  growth at 0.1 µM: 26 to 40%
Hs-578T
  GI50: 550 to 1120 nM
  TGI: 7.12 to 8.62 µM
Hs-578T; [11]
  CC50: > 100 µM
HeLa
  IC50: 180 nM
SF-295
  growth at 1 µM: 31 to 35%
OVCAR-5
  growth at 100 µM: 2 to 5%
OVCAR-4 [7]
  growth at 100 µM: 9 to 14%
SK-MEL-2 [8]
  growth at 0.1 µM: 63 to 77%
RXF 393
  growth at 0.1 µM: 82 to 90%

## C#C[C@@]1(O)[C@@H](CO)O[C@@H](n2cc(Cl)c3c(N)ncnc32)[C@@H]1O
OVCAR-3
  growth at 0.1 µM: 74 to 77%
NCI-H23
  GI50: 173 to 213 nM
  TGI: 0.716 to 1.28 µM
NCI-H23; [12]
  CC50: > 100 µM
ACHN [1]
  growth at 100 µM: 7%
ACHN [2]
  growth at 0.1 µM: 72%
HCT-15
  growth at 0.1 µM: 57 to 61%
BT-549
  growth at 0.01 µM: 88 to 95%
L1210
  IC50: 14 nM
HOP-62
  GI50: 216 to 299 nM
  TGI: 1.16 to 3.35 µM
HOP-62; [12]
  CC50: > 100 µM
MCF7
  GI50: 21.8 to 31.9 nM
MCF7; [11]
  CC50: 5.32 to 7.11 µM
MCF7; read-out: TGI
  TGI: 1040 to 1160 nM
SF-268
  GI50: 328 to 338 nM
  TGI: 14.4 to 31.1 µM
SF-268; [12]
  CC50: > 100 µM
OVCAR-4 [3]
  growth at 1 µM: 5 to 13%
SNB-19 [4]
  growth at 0.1 µM: 12 to 70%
SK-MEL-2 [5]
  GI50: 83.5 to 146 nM
  CC50: > 100 µM
  TGI: 268 to 481 nM
SR [9]
  growth at 100 µM: 2 to 5%
SF-539
  growth at 1 µM: 6 to 10%
HOP-92
  growth at 0.1 µM: 90%
SK-OV-3
  growth at 0.1 µM: 56 to 72%
Hs-578T
  GI50: 463 to 2480 nM
  TGI: 7.01 to 100 µM
Hs-578T; [12]
  CC50: > 100 µM
HeLa
  IC50: 51 nM
SF-295
  growth at 1 µM: 13 to 20%
SK-MEL-2 [8]
  growth at 0.1 µM: 47 to 66%
SR [10]
  growth at 10 µM: 1 to 5%
RXF 393
  growth at 0.1 µM: 105 to 110%

## C#C[C@@]1(O)[C@@H](CO)O[C@@H](n2cc(Br)c3c(N)ncnc32)[C@@H]1O
OVCAR-3
  growth at 0.1 µM: 62 to 72%
NCI-H23
  GI50: 162 to 225 nM
  TGI: 1.93 to 4.21 µM
NCI-H23; [12]
  CC50: > 100 µM
ACHN [1]
  growth at 100 µM: 7%
ACHN [2]
  growth at 0.1 µM: 75%
HCT-15
  growth at 0.1 µM: 45 to 63%
BT-549
  growth at 0.01 µM: 89 to 103%
MDA-MB-231
  growth at 100 µM: 9%
L1210
  IC50: 28 nM
HOP-62
  GI50: 211 to 427 nM
  TGI: 4.76 to 100 µM
HOP-62; [11]
  CC50: > 100 µM
MCF7
  GI50: 16 to 30.7 nM
MCF7; [11]
  CC50: > 100 µM
MCF7; read-out: TGI
  TGI: 1190 to 1810 nM
SF-268
  GI50: 467 to 498 nM
  TGI: 33.2 to 80.6 µM
SF-268; [11]
  CC50: > 100 µM
OVCAR-4 [3]
  growth at 1 µM: 19 to 29%
SNB-19 [4]
  growth at 0.1 µM: 6 to 71%
SK-MEL-2 [5]
  GI50: 197 to 916 nM
  CC50: 49.5 to 100 µM
  TGI: 430 to 758 nM
UACC-62
  growth at 1 µM: 21 to 23%
SR [9]
  growth at 100 µM: 2 to 6%
NCI-H226
  growth at 1 µM: 27 to 66%
SNB-19 [6]
  growth at 10 µM: 1%
SF-539
  growth at 1 µM: 3 to 19%
HOP-92
  growth at 0.1 µM: 63 to 78%
SK-OV-3
  growth at 0.1 µM: 28 to 62%
Hs-578T
  GI50: 307 to 1350 nM
  TGI: 52.4 to 100 µM
Hs-578T; [12]
  CC50: > 100 µM
HeLa
  IC50: 93 nM
Malme-3M
  growth at 10 µM: 5 to 10%
SF-295
  growth at 1 µM: 24 to 36%
OVCAR-4 [7]
  growth at 100 µM: 3 to 15%
SK-MEL-2 [8]
  growth at 0.1 µM: 48 to 75%
SR [10]
  growth at 10 µM: 1 to 5%
RXF 393
  growth at 0.1 µM: 81 to 103%
